Measured values from different studies.
Lines come from different studies, so protocols differ.
Target: Serine/threonine-protein kinase 24 (STK24, Homo sapiens, UniProt Q9Y6E0)

SMILES | effect on | mode | technique | cells | concentration | endpoint | result
COc1cc2ncnc(Nc3ccc(F)c(Cl)c3)c2cc1OCCCN1CCOCC1 | cell-free assay | – | – | – | 0.5 µM | remaining signal | 102%
Nc1c(C(=O)NCc2ccc(C(=O)NCCCC3CCCCC3)cc2)cnn1-c1ccccc1 | cell-free assay | – | competition with immobilised ligand | – | 0.1 µM | remaining binding | 91%
Oc1cccc(-c2nc(N3CCOCC3)c3oc4ncccc4c3n2)c1 | cell-free assay | – | – | – | 0.5 µM | remaining signal | 100%
COc1cc2ncnc(Nc3ccc(Oc4ccccc4)c(C)c3C)c2cc1OC | enzyme activity | inhibitor | – | – | 1 µM | inhibition | 10%
O=C1CCc2cc(Nc3cc(OC4CCOCC4)c([N+](=O)[O-])cc3Cl)ccc2N1 | cell-free assay | – | competition with immobilised ligand | – | 1 µM | remaining binding | 97%
COc1cc(-c2cc(-c3ccc(N4CCNCC4)cc3)cnc2C)cc(OC)c1OC | enzyme activity | inhibitor | – | – | 1 µM | inhibition | 4%
Cc1ccc(Nc2nccc(N(C)c3ccc4c(C)n(C)nc4c3)n2)cc1S(N)(=O)=O | enzyme activity | inhibitor | – | – | 0.3 µM | inhibition | -5%
CCCCNc1ncc2c(-c3ccc(F)cc3)nn(C[C@H]3CC[C@H](N)CC3)c2n1 | target engagement in cells | inhibitor | chemoproteomics | – | 20 mM | inhibition | 8.3%
Cn1cncc1C1=CN(c2ncnc3[nH]cnc23)CCS1 | enzyme activity | inhibitor | radiometric | – | 50 nM | inhibition | 13.2%
N#CC1(c2ccccn2)CCN(Cc2cc(C(=O)N3CCCC3)c(=O)n3ccccc23)CC1 | cell-free assay | – | competition with immobilised ligand | – | 1 µM | remaining binding | 87%
O=C(Nc1cnn(-c2csc(C(=O)NC3COC3)c2)c1)Nc1ccccc1Cl | enzyme activity | inhibitor | – | – | 5 µM | remaining activity | 113%
CC(C)(C)c1nc(-c2cccc(NS(=O)(=O)c3c(F)cccc3F)c2F)c(-c2ccnc(N)n2)s1 | enzyme activity | inhibitor | radiometric | – | 1 µM | remaining activity | 14%
O=C(O)c1cc(-c2ccc(C3CCNCC3)cc2)c2ccc(-c3ccc(C(F)(F)F)cc3)cc2c1 | cell-free assay | – | competition with immobilised ligand | – | 1 µM | remaining binding | 100%
Cn1c2c(c3ccc(Cl)c(Cl)c31)C(C#N)C1(CCCC1)NC2=O (stereo not drawn) | thermal stability | – | DSF | – | 10 µM | ΔTm | 0.8 °C
CN1CC(Oc2cnc(C#N)cc2-c2ccn3nc(NC(=O)C4CC4)cc3c2)C1 | enzyme activity | inhibitor | – | – | 1 µM | inhibition | 6%
Oc1ccc(-c2nc(-c3ccncc3)c(-c3ccc(F)cc3)[nH]2)cc1 | cell-free assay | – | – | – | 0.5 µM | remaining signal | 95.2%
Cn1c2c(Cl)c(Cl)ccc2c2cn[nH]c(=O)c21 | thermal stability | – | DSF | – | 10 µM | ΔTm | 0.7 °C

SMILES | effect on | mode | technique | cells | concentration | endpoint | result
CCN1CCN(Cc2ccc(NC(=O)c3ccc(C)c(Oc4ccnc5[nH]ccc45)c3)cc2C(F)(F)F)CC1 | target engagement in cells | inhibitor | chemoproteomics | Huh-7 | 1 µM | inhibition | -56%
C[C@@H]1CN(c2cc(-c3nn(C)c4ccc(OC5(C)CC5)cc34)ncn2)C[C@H](C)O1 | cell-free assay | – | competition with immobilised ligand | – | 1 µM | remaining binding | 79%
Cn1c2c(Cl)c(Cl)ccc2c2cc(N)[nH]c(=O)c21 | thermal stability | – | DSF | – | 10 µM | ΔTm | 0.6 °C
COc1cc(Cl)c(C(=O)N[C@@H](CN[C@H]2CC[C@@H](N)CC2)Cc2ccc(C#N)cc2)cc1-c1ccc(CN[C@H](C)c2ccc(C)cc2)o1 | enzyme activity | inhibitor | – | – | 1 µM | remaining activity | 96%
Cn1c2c(c3ccc(Cl)c(Cl)c31)C(C#N)C(C)(C)NC2=O (stereo not drawn) | thermal stability | – | DSF | – | 10 µM | ΔTm | 0.6 °C
CCN1CCN(Cc2ccc(NC(=O)c3ccc(C)c(/C=C/c4cnc5[nH]ccc5c4OC)c3)cc2C(F)(F)F)CC1 | target engagement in cells | inhibitor | chemoproteomics | A-375 | 50 nM | inhibition | -17%
O=C(Nc1cnn(-c2csc(C(=O)NC3COC3)c2)c1)Nc1c(F)cccc1Cl | enzyme activity | inhibitor | – | – | 5 µM | remaining activity | 81.6%
COc1ccc2c(O[C@@H]3C[C@H]4C(=O)N[C@]5(C(=O)O)CC5/C=C\CCCCC[C@H](NC(=O)OC5CCCC5)C(=O)N4C3)cc(-c3csc(NC(=O)C(C)C)n3)nc2c1C (stereo partly drawn) | cell-free assay | – | competition with immobilised ligand | – | 1 µM | remaining binding | 100%
Cn1c2c(c3ccc(Cl)c(Cl)c31)C(C#N)C1(CCOCC1)NC2=O (stereo not drawn) | thermal stability | – | DSF | – | 10 µM | ΔTm | -0.3 °C
Cc1ccc(C(=O)Nc2ccc(CN3CCN(C)CC3)c(C(F)(F)F)c2)cc1C#Cc1cnc2cccnn12 | enzyme activity | inhibitor | – | – | 23.5 nM | remaining activity | 88%
CC/C(=N\NC(=O)NCc1cccc(O)c1)c1ccc(O)c(C)c1O | enzyme activity | inhibitor | – | – | 0.1 µM | inhibition | 4.3%
CN(C)c1ncnc(-c2ccc3nc(Nc4cc(CN5CCN(C(=O)CC(F)(F)F)CC5)ccn4)[nH]c3c2)c1Cl | cell-free assay | – | competition with immobilised ligand | – | 1 µM | remaining binding | 90%
O=C1Nc2ccc(Cl)cc2C1=Cc1cc(Cl)c(O)c(Cl)c1 | cell-free assay | – | – | – | 0.5 µM | remaining signal | 104%
NS(=O)(=O)c1cc(NC(=O)C2(c3ccccc3Cl)CC2)ccc1Oc1cccc(Cl)c1 | cell-free assay | – | competition with immobilised ligand | – | 1 µM | remaining binding | 93%
CNC(=O)c1cc(Oc2ccc(NC(=O)Nc3ccc(Cl)c(C(F)(F)F)c3)cc2)ccn1 | enzyme activity | inhibitor | – | – | 0.3 µM | inhibition | -9%
c1ccc(CNc2nc(N3CCOc4ccccc43)nc3c2CCCC3)cc1 | target engagement in cells | inhibitor | chemoproteomics | – | 20 mM | inhibition | -7%
